Measurements reported in ChEMBL document CHEMBL1795310, “Novel agmatine and agmatine-like peptidomimetic inhibitors of the West Nile virus NS2B/NS3 serine protease” (Eur J Med Chem, 2011).
Activity calls are given as the source filed them. No cut-off for these calls is given here.

Experiments:
[1] = Inhibition of West Nile virus NS2B-NS3 serine protease preincubated for 1 hr before addition of Pyr-RTKR-AMC fluorogenic substrate by measuring fluorescence every 45 seconds for 1 hr by fluorescence assay
How it was run: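 WNV NS2B/NS3 protease (20 nM) preincubated with varying inhibitor concentrations 1 h at 25 °C in pH 8.0 buffer (10 mM Tris–HCl, 1 mM CHAPS, 20% v/v glycerol). Pyr-RTKR-AMC added to 20 μM final. Fluorescence (ex 355/em 460 nm) read at 37 °C every 45 s for 1 h. Duplicates. IC50 from sigmoidal fit of initial velocity vs log[inhibitor]. Nona-D-Arg-NH2 as positive control.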

[2] = target: Prothrombin (Homo sapiens) (UniProt P00734); assay: Inhibition of thrombin assessed as fluorescence intensity at 100 uM pretreated for 1 hr before substrate addition measured every 45 seconds for 1 hr
How it was run: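 Assay run with a commercial AFC thrombin kit. Thrombin (40 nM) incubated with inhibitor 1 h at 25 °C in kit reaction buffer, then AFC substrate added. Fluorescence (ex 380/em 500 nm) read at 25 °C. NAPAP served as positive control.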

[3] = Competitive inhibition of West Nile virus NS2B-NS3 serine protease assessed as rate of Pyr-RTKR-AMC hydrolysis every 45 seconds for 1 hr by Lineweaver-Burk plot analysis
How it was run: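 Inhibitor at 0, 5, 10, 20, 40 and 70 μM preincubated with protease (20 nM) 1 h at 25 °C, pH 8.0 (10 mM Tris–HCl, 1 mM CHAPS, 20% v/v glycerol). Pyr-RTKR-AMC then added at 10–500 μM (seven levels). Hydrolysis followed at 37 °C, ex 355/em 460 nm. Ki from non-linear regression with a competitive inhibition model, alongside a 1/V vs 1/S plot.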

| Structure (SMILES) | IC50 [1] [µM] | Activity [2] | Ki [3] [µM] |
| --- | --- | --- | --- |
| N=C(N)NCCNC(=O)[C@H](CCCCN)NC(=O)[C@H](CCCCN)NC(=O)Cc1ccc(-c2ccccc2)cc1 | > 100 |  |  |
| N=C(N)NC1CCC(NC(=O)[C@H](CCCCN)NC(=O)[C@H](CCCCN)NC(=O)Cc2ccc(-c3ccccc3)cc2)CC1 (stereo partly drawn) | > 100 |  |  |
| N=C(N)NCCCCNC(=O)[C@H](CCCCN)NC(=O)[C@H](CCCCN)NC(=O)Cc1ccc(-c2ccccc2)cc1 | 4.7 | inactive | 2.05 |
| CC(=O)N[C@@H](CCCCN)C(=O)N[C@@H](CCCCN)C(=O)NCCCCNC(=N)N | 18.2 | inactive |  |
| N=C(N)NCCCNC(=O)[C@H](CCCCN)NC(=O)[C@H](CCCCN)NC(=O)Cc1ccc(-c2ccccc2)cc1 | > 100 |  |  |
| N=C(N)NCCCCCNC(=O)[C@H](CCCCN)NC(=O)[C@H](CCCCN)NC(=O)Cc1ccc(-c2ccccc2)cc1 | > 100 |  |  |
| N=C(N)NC[C@H]1CCN(C(=O)[C@H](CCCCN)NC(=O)[C@H](CCCCN)NC(=O)Cc2ccc(-c3ccccc3)cc2)C1 | > 100 |  |  |
| N=C(N)NCC1CCN(C(=O)[C@H](CCCCN)NC(=O)[C@H](CCCCN)NC(=O)Cc2ccc(-c3ccccc3)cc2)CC1 | > 100 |  |  |
| N=C(N)NC/C=C/CNC(=O)[C@H](CCCCN)NC(=O)[C@H](CCCCN)NC(=O)Cc1ccc(-c2ccccc2)cc1 | 61.2 |  |  |
| N=C(N)NC[C@@H]1CCN(C(=O)[C@H](CCCCN)NC(=O)[C@H](CCCCN)NC(=O)Cc2ccc(-c3ccccc3)cc2)C1 | 20 |  |  |
